Laboratory results taken from ChEMBL document CHEMBL1921724, “In search of a cytostatic agent derived from the alkaloid lycorine: synthesis and growth inhibitory properties of lycorine derivatives” (Bioorg Med Chem, 2011).

What was measured:
[1] = Growth inhibition of pro-apoptotic stimuli-sensitive human Hs683 cells after 72 hrs by MTT assay; assay type: functional; details: Hs 683, 72 h
Summary of the method: (§1)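 Cells seeded at 10,000 to 40,000 cells/mL depending on cell type and allowed to attach for 24 h. They were then cultured 72 h with or without compound (untreated control). Living cells were measured by MTT reduction to formazan, read at 570 nm against a 630 nm reference. GI50 was derived from the growth levels.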

A549 = experiment: Growth inhibition of pro-apoptotic stimuli-resistant human A549 cells after 72 hrs by MTT assay; assay type: functional; details: A549, 72 h; summary of the method: as §1
B16-F10 = experiment: Growth inhibition of pro-apoptotic stimuli-sensitive mouse B16F10 cells after 72 hrs by MTT assay; assay type: functional; details: B16-F10, 72 h; summary of the method: as §1
[2] = Chemical stability of the compound at pH 5 to 7.4; assay type: physicochemical; details: buffer
MCF7 = experiment: Growth inhibition of human MCF7 cells after 72 hrs by MTT assay; assay type: functional; details: MCF7, 72 h
PC-3 = experiment: Growth inhibition of human PC3 cells after 72 hrs by MTT assay; assay type: functional; details: PC-3, 72 h
SK-MEL-28 = experiment: Growth inhibition of pro-apoptotic stimuli-resistant human SK-MEL-28 cells after 72 hrs by MTT assay; assay type: functional; details: SK-MEL-28, 72 h; summary of the method: as §1
[3] = Growth inhibition of pro-apoptotic stimuli-resistant human U373 cells after 72 hrs by MTT assay; assay type: functional, U-373MG ATCC; details: U373 MG; summary of the method: as §1
T98G = experiment: Growth inhibition of pro-apoptotic stimuli-resistant human T98G cells after 72 hrs by MTT assay; assay type: functional; summary of the method: as §1
[4] = Ratio of lycorine GI50 to compound GI50 for pro-apoptotic stimuli-resistant human U373 cells after 72 hrs by MTT assay; assay type: functional, U-373MG ATCC

GI50 (A549) [µM]	GI50 (B16-F10) [µM]	Stability [2] [days]	GI50 (MCF7) [µM]	GI50 (PC-3) [µM]	GI50 (SK-MEL-28) [µM]	SMILES	GI50 [1] [µM]	GI50 [3] [µM]	GI50 (T98G) [µM]	RatioGI50 [4]
23	23	3	38	26	34	CCCCCCCCCCCCCCCCCC(=O)O[C@H]1[C@H]2c3cc4c(cc3CN3CCC(=C[C@@H]1O)[C@H]23)OCO4	24	8	16	
15	18	3	21	19	25	CC/C=C\C/C=C\C/C=C\C/C=C\C/C=C\C/C=C\CCC(=O)O[C@H]1[C@H]2c3cc4c(cc3CN3CCC(=C[C@@H]1O)[C@H]23)OCO4	20	8	3	
4	4		0.2	1	6	C=CCO[C@H]1[C@H]2c3cc4c(cc3CN3CCC(=C[C@@H]1OCC=C)[C@H]23)OCO4 [DIALLYLLYCORINE]	2	0.03	4	100
